{
  "source": "ChEMBL document CHEMBL5661979",
  "about": "“Pharmacological inhibition of BMK1 suppresses tumor growth through promyelocytic leukemia protein” (Cancer Cell, 2010)",
  "key": {"[1]": {"molecular_target": "T1, Serine/threonine-protein kinase Chk1 (Homo sapiens) (UniProt O14757)", "T1 sequence (whole entry)": "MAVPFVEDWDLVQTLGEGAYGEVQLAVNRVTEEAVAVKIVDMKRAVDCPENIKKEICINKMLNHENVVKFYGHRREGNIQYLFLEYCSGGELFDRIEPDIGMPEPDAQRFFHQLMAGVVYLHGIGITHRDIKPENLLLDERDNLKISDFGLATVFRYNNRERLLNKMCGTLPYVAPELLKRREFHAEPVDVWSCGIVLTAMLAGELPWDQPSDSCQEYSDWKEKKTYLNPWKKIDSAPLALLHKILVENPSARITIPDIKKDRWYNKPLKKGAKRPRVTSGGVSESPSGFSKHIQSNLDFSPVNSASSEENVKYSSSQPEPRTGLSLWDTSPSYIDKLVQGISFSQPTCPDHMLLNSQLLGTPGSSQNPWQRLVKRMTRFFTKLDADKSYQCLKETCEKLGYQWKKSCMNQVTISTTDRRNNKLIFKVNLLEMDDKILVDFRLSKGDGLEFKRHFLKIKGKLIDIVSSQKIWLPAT", "assay": "Inhibition of CHK1 in human HeLa cells lysate at 2 uM pre incubated for 15 mins followed by ATP acyl phosphate probe addition and measured after 10 mins by LC-MS/MS analysis relative to control", "format": "subcellular", "conditions": "time 25.0 min"}, "[2]": {"molecular_target": "Serine/threonine-protein kinase Nek1 (Homo sapiens, UniProt Q96PY6)", "sequence (Q96PY6 whole entry)": "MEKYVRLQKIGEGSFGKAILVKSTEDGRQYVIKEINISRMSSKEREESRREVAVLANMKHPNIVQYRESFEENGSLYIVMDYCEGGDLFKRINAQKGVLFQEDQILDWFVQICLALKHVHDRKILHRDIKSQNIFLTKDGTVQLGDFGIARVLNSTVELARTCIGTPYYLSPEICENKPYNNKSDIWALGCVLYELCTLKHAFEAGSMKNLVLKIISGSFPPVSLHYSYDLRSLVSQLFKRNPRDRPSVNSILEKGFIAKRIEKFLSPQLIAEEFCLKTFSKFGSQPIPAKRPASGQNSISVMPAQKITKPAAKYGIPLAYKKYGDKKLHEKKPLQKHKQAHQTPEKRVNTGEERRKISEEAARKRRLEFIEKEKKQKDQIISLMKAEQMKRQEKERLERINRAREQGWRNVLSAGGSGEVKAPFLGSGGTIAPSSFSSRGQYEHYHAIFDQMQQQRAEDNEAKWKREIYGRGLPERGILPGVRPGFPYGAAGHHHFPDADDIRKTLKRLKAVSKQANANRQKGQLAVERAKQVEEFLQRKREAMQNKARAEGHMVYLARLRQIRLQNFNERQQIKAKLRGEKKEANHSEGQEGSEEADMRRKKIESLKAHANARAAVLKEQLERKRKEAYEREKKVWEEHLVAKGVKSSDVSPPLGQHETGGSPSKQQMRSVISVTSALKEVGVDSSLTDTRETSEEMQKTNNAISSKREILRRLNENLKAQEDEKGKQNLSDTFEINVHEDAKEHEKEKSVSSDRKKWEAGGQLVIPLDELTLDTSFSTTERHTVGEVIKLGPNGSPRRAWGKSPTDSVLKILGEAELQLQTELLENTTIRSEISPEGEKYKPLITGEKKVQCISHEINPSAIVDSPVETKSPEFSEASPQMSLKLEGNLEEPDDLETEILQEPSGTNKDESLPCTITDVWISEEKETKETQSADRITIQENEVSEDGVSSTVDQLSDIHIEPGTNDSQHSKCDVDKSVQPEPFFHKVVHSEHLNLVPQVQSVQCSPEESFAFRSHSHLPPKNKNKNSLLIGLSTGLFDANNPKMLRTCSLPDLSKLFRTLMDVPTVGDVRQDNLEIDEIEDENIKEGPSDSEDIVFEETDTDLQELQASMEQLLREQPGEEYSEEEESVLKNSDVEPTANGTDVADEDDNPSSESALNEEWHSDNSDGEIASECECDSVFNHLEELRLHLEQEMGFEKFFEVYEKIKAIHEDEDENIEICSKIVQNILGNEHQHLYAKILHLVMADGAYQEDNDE", "assay": "Inhibition of NEK1 in human HeLa cells lysate pre incubated for 15 mins followed by ATP acyl phosphate probe addition and measured after 10 mins by LC-MS/MS analysis", "format": "subcellular"}, "[3]": {"molecular_target": "Serine/threonine-protein kinase/endoribonuclease IRE1 (Homo sapiens, UniProt O75460)", "sequence (O75460 19-977 limits assumed)": "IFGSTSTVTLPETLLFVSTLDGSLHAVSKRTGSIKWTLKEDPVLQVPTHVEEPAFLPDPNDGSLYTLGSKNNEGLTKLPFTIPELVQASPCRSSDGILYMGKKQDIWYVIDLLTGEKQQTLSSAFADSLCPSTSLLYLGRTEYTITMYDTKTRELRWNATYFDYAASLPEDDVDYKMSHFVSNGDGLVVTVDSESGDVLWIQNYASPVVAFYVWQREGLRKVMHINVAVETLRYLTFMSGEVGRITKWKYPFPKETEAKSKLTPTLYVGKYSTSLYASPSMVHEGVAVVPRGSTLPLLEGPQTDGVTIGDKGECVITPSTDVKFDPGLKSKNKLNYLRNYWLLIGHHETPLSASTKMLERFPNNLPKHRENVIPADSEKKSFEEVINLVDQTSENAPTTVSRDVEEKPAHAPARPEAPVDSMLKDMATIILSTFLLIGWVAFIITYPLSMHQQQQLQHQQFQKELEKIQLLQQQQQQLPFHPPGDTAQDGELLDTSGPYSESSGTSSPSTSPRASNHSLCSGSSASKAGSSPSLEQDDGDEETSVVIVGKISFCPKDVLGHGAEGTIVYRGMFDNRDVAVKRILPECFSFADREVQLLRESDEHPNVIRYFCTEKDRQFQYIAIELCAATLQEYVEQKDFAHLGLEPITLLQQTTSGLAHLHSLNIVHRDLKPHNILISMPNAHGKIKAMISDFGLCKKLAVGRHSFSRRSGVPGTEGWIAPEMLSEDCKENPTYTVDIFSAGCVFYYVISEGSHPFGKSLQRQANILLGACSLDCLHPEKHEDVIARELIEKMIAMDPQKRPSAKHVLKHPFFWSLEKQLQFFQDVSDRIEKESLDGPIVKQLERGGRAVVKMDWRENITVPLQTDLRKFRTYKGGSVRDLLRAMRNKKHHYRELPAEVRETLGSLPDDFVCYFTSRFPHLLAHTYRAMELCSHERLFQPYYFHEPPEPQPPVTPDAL", "assay": "Inhibition of IRE1 in human HeLa cells lysate at 50 uM pre incubated for 15 mins followed by ADP acyl phosphate probe addition and measured after 10 mins by LC-MS/MS analysis relative to control", "format": "subcellular", "conditions": "time 25.0 min"}, "[4]": {"molecular_target": "Ribosomal protein S6 kinase alpha-3 (Homo sapiens, UniProt P51812)", "sequence (P51812 whole entry, the tested form may be a part)": "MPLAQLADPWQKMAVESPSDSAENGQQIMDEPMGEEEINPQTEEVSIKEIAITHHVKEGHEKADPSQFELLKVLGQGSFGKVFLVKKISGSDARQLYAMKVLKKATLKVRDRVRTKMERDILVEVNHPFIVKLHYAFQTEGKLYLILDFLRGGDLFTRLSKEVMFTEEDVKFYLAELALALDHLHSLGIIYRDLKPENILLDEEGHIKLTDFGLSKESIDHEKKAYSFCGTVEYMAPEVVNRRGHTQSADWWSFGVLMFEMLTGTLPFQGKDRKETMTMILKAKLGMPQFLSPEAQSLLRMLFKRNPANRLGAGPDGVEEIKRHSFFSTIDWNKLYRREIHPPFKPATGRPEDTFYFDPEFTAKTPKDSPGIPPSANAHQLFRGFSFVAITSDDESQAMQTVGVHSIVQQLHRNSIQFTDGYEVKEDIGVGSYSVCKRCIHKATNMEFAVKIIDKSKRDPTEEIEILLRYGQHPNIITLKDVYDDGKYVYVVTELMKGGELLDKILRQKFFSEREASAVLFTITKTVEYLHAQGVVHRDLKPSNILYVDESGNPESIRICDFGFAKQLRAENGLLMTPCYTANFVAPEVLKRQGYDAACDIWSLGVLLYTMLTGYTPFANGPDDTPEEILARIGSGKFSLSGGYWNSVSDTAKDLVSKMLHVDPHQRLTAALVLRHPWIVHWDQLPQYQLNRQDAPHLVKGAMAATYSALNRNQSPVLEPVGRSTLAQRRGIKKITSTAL", "assay": "Inhibition of RSK2 domain 1 in human HeLa cells lysate at 2 uM pre incubated for 15 mins followed by ADP acyl phosphate probe addition and measured after 10 mins by LC-MS/MS analysis relative to control", "format": "subcellular", "conditions": "time 25.0 min"}, "[5]": {"molecular_target": "Mitogen-activated protein kinase kinase kinase 5 (Homo sapiens) (UniProt Q99683)", "sequence (Q99683 whole entry)": "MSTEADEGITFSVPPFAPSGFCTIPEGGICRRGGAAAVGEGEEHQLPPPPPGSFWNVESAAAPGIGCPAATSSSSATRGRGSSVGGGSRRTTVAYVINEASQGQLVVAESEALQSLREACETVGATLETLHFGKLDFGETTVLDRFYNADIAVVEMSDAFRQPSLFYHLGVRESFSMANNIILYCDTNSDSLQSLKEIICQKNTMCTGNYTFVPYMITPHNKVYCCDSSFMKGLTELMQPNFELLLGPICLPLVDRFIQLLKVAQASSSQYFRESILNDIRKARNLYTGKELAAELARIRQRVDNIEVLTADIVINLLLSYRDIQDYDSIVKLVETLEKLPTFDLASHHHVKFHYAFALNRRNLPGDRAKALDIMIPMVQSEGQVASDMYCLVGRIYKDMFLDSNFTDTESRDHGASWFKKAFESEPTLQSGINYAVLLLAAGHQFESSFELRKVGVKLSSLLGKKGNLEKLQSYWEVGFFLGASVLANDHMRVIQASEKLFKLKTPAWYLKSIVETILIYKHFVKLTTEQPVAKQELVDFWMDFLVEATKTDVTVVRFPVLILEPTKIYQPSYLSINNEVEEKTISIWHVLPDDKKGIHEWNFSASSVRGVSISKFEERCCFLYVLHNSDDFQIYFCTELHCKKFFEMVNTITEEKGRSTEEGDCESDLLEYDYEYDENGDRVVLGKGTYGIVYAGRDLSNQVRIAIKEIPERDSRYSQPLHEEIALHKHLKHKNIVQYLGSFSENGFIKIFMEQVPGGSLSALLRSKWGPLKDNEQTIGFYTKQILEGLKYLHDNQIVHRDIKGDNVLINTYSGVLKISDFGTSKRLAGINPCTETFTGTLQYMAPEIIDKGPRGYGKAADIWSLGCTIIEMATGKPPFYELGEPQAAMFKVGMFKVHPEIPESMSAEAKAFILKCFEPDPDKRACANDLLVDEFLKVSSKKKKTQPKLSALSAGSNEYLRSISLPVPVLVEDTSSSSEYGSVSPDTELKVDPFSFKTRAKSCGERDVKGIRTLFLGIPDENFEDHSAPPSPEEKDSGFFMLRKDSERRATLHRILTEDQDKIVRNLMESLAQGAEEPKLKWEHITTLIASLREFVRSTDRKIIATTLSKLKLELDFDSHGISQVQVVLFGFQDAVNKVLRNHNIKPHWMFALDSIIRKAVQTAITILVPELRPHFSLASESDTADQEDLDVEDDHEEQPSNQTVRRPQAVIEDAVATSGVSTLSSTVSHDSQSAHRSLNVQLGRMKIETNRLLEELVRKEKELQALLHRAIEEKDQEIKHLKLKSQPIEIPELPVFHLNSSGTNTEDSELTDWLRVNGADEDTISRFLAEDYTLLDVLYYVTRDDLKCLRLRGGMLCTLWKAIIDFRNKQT", "assay": "Inhibition of MAP3K5 in human HeLa cells lysate at 2 uM pre incubated for 15 mins followed by ATP acyl phosphate probe addition and measured after 10 mins by LC-MS/MS analysis relative to control", "format": "subcellular", "conditions": "time 25.0 min"}, "[6]": {"molecular_target": "Serine/threonine-protein kinase 3/4 (Homo sapiens, UniProt Q13043+Q13188)", "assay": "Inhibition of MST1/2 in human HeLa cells lysate pre incubated for 15 mins followed by ADP acyl phosphate probe addition and measured after 10 mins by LC-MS/MS analysis", "format": "subcellular"}, "[7]": {"molecular_target": "Eukaryotic elongation factor 2 kinase (Homo sapiens, UniProt O00418)", "sequence (O00418 whole entry)": "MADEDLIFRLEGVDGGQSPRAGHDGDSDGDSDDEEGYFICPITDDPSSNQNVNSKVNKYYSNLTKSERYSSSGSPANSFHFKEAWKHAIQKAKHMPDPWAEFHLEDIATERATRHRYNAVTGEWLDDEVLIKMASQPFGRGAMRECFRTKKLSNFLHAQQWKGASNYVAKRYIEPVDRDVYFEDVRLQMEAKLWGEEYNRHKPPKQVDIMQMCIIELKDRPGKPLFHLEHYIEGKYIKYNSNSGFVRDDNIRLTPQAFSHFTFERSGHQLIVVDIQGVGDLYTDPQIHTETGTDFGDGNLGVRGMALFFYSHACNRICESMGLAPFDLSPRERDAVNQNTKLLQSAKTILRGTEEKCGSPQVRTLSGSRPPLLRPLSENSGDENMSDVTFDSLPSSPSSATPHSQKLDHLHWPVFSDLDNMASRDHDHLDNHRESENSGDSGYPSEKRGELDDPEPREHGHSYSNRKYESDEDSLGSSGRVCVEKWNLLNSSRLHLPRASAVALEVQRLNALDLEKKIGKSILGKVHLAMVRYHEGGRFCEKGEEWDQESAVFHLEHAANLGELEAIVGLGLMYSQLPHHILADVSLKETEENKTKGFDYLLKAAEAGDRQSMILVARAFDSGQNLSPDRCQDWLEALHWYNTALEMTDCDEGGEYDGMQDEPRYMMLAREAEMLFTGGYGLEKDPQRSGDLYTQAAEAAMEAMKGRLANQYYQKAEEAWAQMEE", "assay": "Inhibition of EEF2K in human HeLa cells lysate pre incubated for 15 mins followed by ATP acyl phosphate probe addition and measured after 10 mins by LC-MS/MS analysis", "format": "subcellular"}, "[8]": {"molecular_target": "5'-AMP-activated protein kinase catalytic subunit alpha-2 (Homo sapiens, UniProt P54646)", "assay": "Inhibition of AMPKalpha2 in human HeLa cells lysate pre incubated for 15 mins followed by ADP acyl phosphate probe addition and measured after 10 mins by LC-MS/MS analysis", "format": "subcellular", "summary_of_the_method": "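HeLa cell lysates (5 mg/mL total protein) were preincubated with inhibitor at 0, 0.8, 2, 10 or 50 μM for 15 min. ATP or ADP acylphosphate probe was then added (5 μM final) for 10 min, and reactions were stopped with urea. Up to four fragment ions per kinase probe-peptide were quantified by targeted MS. % inhibition was taken relative to untreated lysate. Run in duplicate.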"}, "[9]": {"molecular_target": "Cyclin-dependent kinase 2 (Homo sapiens, UniProt P24941)", "assay": "Inhibition of CDK2 in human HeLa cells lysate at 50 uM pre incubated for 15 mins followed by ADP acyl phosphate probe addition and measured after 10 mins by LC-MS/MS analysis relative to control", "format": "subcellular", "conditions": "time 25.0 min", "summary_of_the_method": "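KiNativ profiling in HeLa lysate (5 mg/mL total protein). Lysate incubated 15 min with inhibitor at 50, 10, 2, 0.8 or 0 μM. ATP or ADP acylphosphate probe then added (5 μM final) and reacted 10 min. Reaction stopped with urea and analysed by targeted MS, using up to four fragment ions per kinase peptide-probe conjugate. % inhibition taken against untreated lysate. Run in duplicate.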"}, "[10]": {"molecular_target": "Serine/threonine-protein kinase tousled-like 2 (Homo sapiens, UniProt Q86UE8)", "assay": "Inhibition of TLK2 in human HeLa cells lysate at 10 uM pre incubated for 15 mins followed by ADP acyl phosphate probe addition and measured after 10 mins by LC-MS/MS analysis relative to control", "format": "subcellular", "conditions": "time 25.0 min"}, "[11]": {"assay": "Inhibition of PKD1/2 in human HeLa cells lysate pre incubated for 15 mins followed by ATP acyl phosphate probe addition and measured after 10 mins by LC-MS/MS analysis", "format": "subcellular"}, "[12]": {"molecular_target": "T2, Mitogen-activated protein kinase kinase kinase 7 (Homo sapiens) (UniProt O43318)", "T2 sequence (whole entry)": "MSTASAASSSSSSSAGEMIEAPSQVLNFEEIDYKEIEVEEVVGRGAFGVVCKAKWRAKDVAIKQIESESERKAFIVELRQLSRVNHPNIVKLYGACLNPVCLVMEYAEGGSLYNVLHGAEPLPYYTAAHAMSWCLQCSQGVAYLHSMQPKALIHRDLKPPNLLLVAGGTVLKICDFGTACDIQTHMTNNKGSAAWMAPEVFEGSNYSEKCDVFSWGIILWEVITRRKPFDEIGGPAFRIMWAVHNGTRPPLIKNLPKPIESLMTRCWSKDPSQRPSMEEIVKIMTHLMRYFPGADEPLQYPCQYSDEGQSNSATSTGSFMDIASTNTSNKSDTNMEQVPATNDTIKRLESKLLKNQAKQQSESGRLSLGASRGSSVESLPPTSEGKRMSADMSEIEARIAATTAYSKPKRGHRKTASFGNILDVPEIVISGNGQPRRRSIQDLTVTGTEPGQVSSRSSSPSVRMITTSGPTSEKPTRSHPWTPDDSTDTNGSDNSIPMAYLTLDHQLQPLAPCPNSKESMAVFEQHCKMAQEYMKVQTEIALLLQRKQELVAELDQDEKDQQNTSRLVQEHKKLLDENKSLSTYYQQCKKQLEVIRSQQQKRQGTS", "assay": "Inhibition of TAK1 in human HeLa cells lysate at 2 uM pre incubated for 15 mins followed by ATP acyl phosphate probe addition and measured after 10 mins by LC-MS/MS analysis relative to control", "format": "subcellular", "conditions": "time 25.0 min"}, "[13]": {"molecular_target": "Mitogen-activated protein kinase 3 (Homo sapiens, UniProt P27361)", "assay": "Inhibition of ERK1 in human HeLa cells lysate pre incubated for 15 mins followed by ATP acyl phosphate probe addition and measured after 10 mins by LC-MS/MS analysis", "format": "subcellular"}, "[14]": {"assay": "Inhibition of PKD1/2 in human HeLa cells lysate at 50 uM pre incubated for 15 mins followed by ATP acyl phosphate probe addition and measured after 10 mins by LC-MS/MS analysis relative to control", "conditions": "25 min, condition cancer"}},
  "data": [
    {"smiles": "CCOc1cc(N2CCC(O)CC2)ccc1Nc1ncc2c(n1)N(C)c1ccccc1C(=O)N2C", "values": [
      {"measurement": "inhibition", "setting": "[1]", "value": 5.4, "unit": "%"},
      {"measurement": "IC50", "setting": "[2]", "value": "> 50", "unit": "µM"},
      {"measurement": "inhibition", "setting": "[3]", "value": 6.2, "unit": "%"},
      {"measurement": "inhibition", "setting": "[4]", "value": 4.9, "unit": "%"},
      {"measurement": "inhibition", "setting": "[5]", "value": -6.5, "unit": "%"},
      {"measurement": "IC50", "setting": "[6]", "value": "> 50", "unit": "µM"},
      {"measurement": "IC50", "setting": "[7]", "value": "> 50", "unit": "µM"},
      {"measurement": "IC50", "setting": "[8]", "value": "> 50", "unit": "µM"},
      {"measurement": "inhibition", "setting": "[9]", "value": -3.2, "unit": "%"},
      {"measurement": "inhibition", "setting": "[10]", "value": 0.4, "unit": "%"},
      {"measurement": "IC50", "setting": "[11]", "value": "> 50", "unit": "µM"},
      {"measurement": "inhibition", "setting": "[12]", "value": -4.8, "unit": "%"},
      {"measurement": "IC50", "setting": "[13]", "value": "> 50", "unit": "µM"},
      {"measurement": "inhibition at 50 µM", "setting": "[14]", "value": 13.9, "unit": "%"}
    ]}
  ]
}
